In one data set the target is T1, Tyrosinase (Agaricus bisporus, UniProt O42713).
T1 sequence (O42713 whole entry): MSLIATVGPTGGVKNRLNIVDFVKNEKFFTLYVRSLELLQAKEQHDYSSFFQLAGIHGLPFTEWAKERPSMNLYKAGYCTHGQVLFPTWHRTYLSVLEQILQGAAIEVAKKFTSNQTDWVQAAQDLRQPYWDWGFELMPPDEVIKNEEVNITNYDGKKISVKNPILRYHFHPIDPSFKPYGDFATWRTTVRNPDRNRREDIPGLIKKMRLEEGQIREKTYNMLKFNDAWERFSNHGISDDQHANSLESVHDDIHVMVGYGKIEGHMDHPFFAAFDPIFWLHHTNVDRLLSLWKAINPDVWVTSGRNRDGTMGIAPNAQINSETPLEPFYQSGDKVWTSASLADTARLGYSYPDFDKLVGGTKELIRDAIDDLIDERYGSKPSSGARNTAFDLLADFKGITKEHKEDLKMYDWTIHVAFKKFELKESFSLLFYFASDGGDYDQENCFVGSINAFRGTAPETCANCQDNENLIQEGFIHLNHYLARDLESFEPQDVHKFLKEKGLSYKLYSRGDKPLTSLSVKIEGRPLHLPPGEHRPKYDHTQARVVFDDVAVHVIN
Briefly: Inhibition of mushroom tyrosinase assessed as 3,4-dihydroxy-L-phenylalanine oxidation.

The target in data set [1] is T2, Tyrosinase (Agaricus bisporus) (UniProt O42713).
T2 sequence (whole entry): T1 sequence (O42713 whole entry)
The data set can be described thus: Inhibition of mushroom tyrosinase assessed as 3,4-dihydroxy-L-phenylalanine oxidation at 0.1 mM. The gist of the method:
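Mushroom tyrosinase was the enzyme source. Activity was reported as IC50 in mM, with compounds tested up to 3.0 mM, and as percent inhibition at 0.1 mM. Values are means of three separate experiments.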

Data set [2] deals with Mus musculus. Briefly: Toxicity in mouse assessed as mortality at 1200 mg/kg, po administered as single gavage dose after 20 days. In kind it is organism-based. Further details: dose 1200 mg/kg, route oral. Conditions: in vivo, 480 h. The procedure, abridged:
(§1)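 Acute oral toxicity in mice: one 1200 mg/kg dose given by gavage. Clinical symptoms and mortality were followed for 20 days. Animals were autopsied at the end of the 20-day period, and organs were examined for gross changes.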

Data set [3] has as its system Mus musculus. Briefly: Toxicity in mouse assessed by autopsy at 1200 mg/kg, po administered as single gavage dose after 20 days. Further details: dose 1200 mg/kg, route oral. The class given is organism-based. Conditions: in vivo, 480 h. The gist of the method: as §1

Active and inactive are the calls of the source. The calls are words filed in the database; no cut-off is given here. A value given as a limit tells only on which side of the number the result lay.

For the compound `O=Cc1ccc(O[C@@H]2OC[C@@H](O)[C@@H](O)[C@H]2O)cc1`, the IC50 at Tyrosinase stood at 280 µM. For the same compound, the inhibition in data set [1] is 42%.
In the case of `COP(=O)(OC)OC[C@H]1O[C@@H](Oc2ccc(C=O)cc2)[C@H](O)[C@H](O)[C@@H]1O`, the IC50 at Tyrosinase came out at 430 µM. Moreover, the inhibition in data set [1] turned out to be 24%.
As for `O=Cc1ccc(O[C@@H]2O[C@H](CO)[C@@H](O)[C@@H](O)[C@H]2O)cc1` [HELICIDE], the concentration for half-maximal inhibition (IC50) on Tyrosinase was 2540 µM. In data set [1], the inhibition came out at 10%.
In the case of `OC[C@H]1O[C@@H](Oc2ccc(O)cc2)[C@H](O)[C@@H](O)[C@@H]1O`, the outcome in data set [1] was inactive.
In the case of `CC1(C)O[C@@H]2[C@H](O)[C@@H](CO)O[C@@H](Oc3ccc(C=O)cc3)[C@@H]2O1`, at Tyrosinase, the concentration for half-maximal inhibition (IC50) was found to be 620 µM. For the same compound, the inhibition in data set [1] worked out at 13%.
The corresponding values for `CC(=O)OC[C@H]1O[C@@H](O[C@H]2[C@H](OC(C)=O)[C@@H](OC(C)=O)[C@H](Oc3ccc(C=O)cc3)O[C@@H]2COC(C)=O)[C@H](OC(C)=O)[C@@H](OC(C)=O)[C@H]1OC(C)=O` are above 3000 µM and 5%.
As to `CC(=O)OC[C@H]1O[C@@H](Oc2ccc(C=O)cc2)[C@H](OC(C)=O)[C@@H](OC(C)=O)[C@@H]1OC(C)=O`, on Tyrosinase, the half-inhibitory concentration (IC50) is above 3000 µM. Moreover, in data set [1], the result was inactive.
For `CC(=O)O[C@H]1[C@@H](OC(C)=O)[C@H](Oc2ccc(C=O)cc2)O[C@H](CO)[C@H]1OC(C)=O` the same measures were above 3000 µM and “inactive”.
As to `COc1ccc(/C=C/C(=O)O)cc1`, the inhibition in data set [1] is 22%.
`O=Cc1ccc(O[C@@H]2O[C@H](CO)[C@@H](O)[C@H](O)[C@H]2O)cc1`: the IC50 at Tyrosinase worked out at 940 µM. Moreover, in data set [1], the inhibition is 30%. In addition, the Activity entry with Mus musculus [2] and in the data set on Mus musculus [3] was “Non-toxic” each time.
`O=Cc1ccc(O[C@@H]2OC[C@@H](OC(=O)c3ccccc3)[C@@H](OC(=O)c3ccccc3)[C@H]2OC(=O)c2ccccc2)cc1`: the IC50 at Tyrosinase is above 3000 µM. For the same compound, the result in data set [1] was inactive.
In the case of `O=Cc1ccc(O)cc1` [4-HYDROXYBENZALDEHYDE], the half-inhibitory concentration (IC50) at Tyrosinase came to 1120 µM. The inhibition in data set [1] came out at 15%.
For `O=Cc1ccc(O[C@@H]2O[C@H](COC(c3ccccc3)(c3ccccc3)c3ccccc3)[C@@H](O)[C@@H](O)[C@H]2O)cc1`, at Tyrosinase, the IC50 is above 3000 µM. Moreover, the result in data set [1] was inactive.
As to `O=Cc1ccc(O[C@@H]2O[C@@H]3CO[C@@H](c4ccccc4)O[C@H]3[C@@H](O)[C@H]2O)cc1`, on Tyrosinase, the 50% inhibitory concentration (IC50) stood at 52 µM. Also, the inhibition in data set [1] was 77%. In addition, the Activity result in the data set with Mus musculus [2] and in the data set with Mus musculus [3] was “Non-toxic” each time.

(Values after ChEMBL document CHEMBL1152202, “Synthesis and biological evaluation of helicid analogues as mushroom tyrosinase inhibitors” (Bioorg Med Chem Lett, 2008).)
